Data on 14 compounds can be found in ChEMBL document CHEMBL1156665, “Potent inhibition of human phosphodiesterase-5 by icariin derivatives” (J Nat Prod, 2008).

Data set [1] is described as follows: Inhibition of human platelet cAMP-specific phosphodiesterase. Summed up:
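Platelets from healthy volunteers' blood, pelleted by centrifugation at 4 °C, resuspended in 10 mM Tris/HCl pH 7.4 and lysed by three freeze–thaw cycles. Lysate (64 µg protein/mL) incubated 5 min at 30 °C with 0.5 µM cAMP plus [3H]-cAMP in 30 mM Tris-HCl pH 7.4, 4 mM MgCl2. Product converted with nucleotidase and separated on DEAE-Sephadex. [3H]-adenosine counted by scintillation. Tested at 1–250 µM, IC50 from sigmoidal fit. Mean ± SD of three experiments in triplicate.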

Data set [2] has as its target T1, cGMP-specific 3',5'-cyclic phosphodiesterase (Homo sapiens, UniProt O76074). Nature of the data set: Inhibition of human recombinant PDE5A1 expressed in COS7 cells. Type of data set: cell-based, COS-7.
In data set [3] the target is T2, Cone cGMP-specific 3',5'-cyclic phosphodiesterase subunit alpha' (Homo sapiens, UniProt P51160). Briefly: Inhibition of human PDE6C at 10 uM. As to conditions: in the assay text read “at 10-fold PDE5A1 IC50” for “at 10 uM”. Summed up:
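Human PDE6C run under the same conditions as the PDE5A1 assay (Kincaid–Manganiello method, modified), at 0.5 U enzyme per sample. Compounds tested at a single concentration 10-fold above their PDE5A1 IC50. Mean ± SD of at least two experiments in triplicate.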

Data set [4] has as its target T1, cGMP-specific 3',5'-cyclic phosphodiesterase. Briefly: Inhibition of human recombinant PDE5A1 expressed in COS7 cells at 10 uM. It counts as cell-based. As to conditions: COS-7. Put shortly: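 Full-length human PDE5A1 cDNA expressed in COS-7 cells as the enzyme source. Activity measured by the Kincaid and Manganiello method with minor modifications. Individual compounds screened at a single 10 µM concentration; plant extracts at 50 µg/mL. Results are mean ± SD of at least two experiments in triplicate.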

The species entered for data set [5] is Homo sapiens. Nature of the data set: Selectivity ratio of IC50 for human cAMP-PDE to IC50 for human PDE5A1. Put shortly:
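cAMP-PDE IC50 divided by PDE5A1 IC50. cAMP-PDE from human platelet lysate (64 µg protein/mL) with 0.5 µM cAMP/[3H]-cAMP, 5 min at 30 °C, at 1–250 µM. PDE5A1 was recombinant human full-length enzyme expressed in COS-7 cells. IC50s from sigmoidal fits.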

The species entered for data set [6] is Homo sapiens. Nature of the data set: Selectivity ratio of IC50 for human PDE6C to IC50 for human PDE5A1. Put shortly: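 PDE6C IC50 divided by PDE5A1 IC50. PDE6C assayed as for PDE5A1 (modified Kincaid–Manganiello method, 0.5 U enzyme/sample). PDE5A1 was full-length human recombinant enzyme expressed in COS-7 cells. IC50s from sigmoidal curve fits. Mean ± SD of at least two experiments in triplicate.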

Data set [7] concerns the target T2, Cone cGMP-specific 3',5'-cyclic phosphodiesterase subunit alpha'. Briefly: Inhibition of human PDE6C.
The nature of data set [8]: Cytotoxicity against human fibroblasts at 100 uM after 24 hrs by MTT assay. Type of data set: cell-based. As to conditions: fibroblast. Summed up:
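Human skin fibroblasts exposed 24 h to 0.25–100 µM in DMEM-F12 with 10% heat-inactivated FBS, 1% penicillin, 1% L-glutamine. Medium then replaced with MTT 0.5 mg/mL in PBS, 3 h at 37 °C. Formazan extracted with 2-propanol/DMSO (9:1), 15 min at 37 °C, absorbance read at 560 nm.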
In general terms: Formazan colour is commonly taken as a measure of viable cells.

Each structure is given as a SMILES string. Calls of active or inactive are those of the source. The calls are words filed in the database; no cut-off is given here.

T2 sequence (P51160 whole entry): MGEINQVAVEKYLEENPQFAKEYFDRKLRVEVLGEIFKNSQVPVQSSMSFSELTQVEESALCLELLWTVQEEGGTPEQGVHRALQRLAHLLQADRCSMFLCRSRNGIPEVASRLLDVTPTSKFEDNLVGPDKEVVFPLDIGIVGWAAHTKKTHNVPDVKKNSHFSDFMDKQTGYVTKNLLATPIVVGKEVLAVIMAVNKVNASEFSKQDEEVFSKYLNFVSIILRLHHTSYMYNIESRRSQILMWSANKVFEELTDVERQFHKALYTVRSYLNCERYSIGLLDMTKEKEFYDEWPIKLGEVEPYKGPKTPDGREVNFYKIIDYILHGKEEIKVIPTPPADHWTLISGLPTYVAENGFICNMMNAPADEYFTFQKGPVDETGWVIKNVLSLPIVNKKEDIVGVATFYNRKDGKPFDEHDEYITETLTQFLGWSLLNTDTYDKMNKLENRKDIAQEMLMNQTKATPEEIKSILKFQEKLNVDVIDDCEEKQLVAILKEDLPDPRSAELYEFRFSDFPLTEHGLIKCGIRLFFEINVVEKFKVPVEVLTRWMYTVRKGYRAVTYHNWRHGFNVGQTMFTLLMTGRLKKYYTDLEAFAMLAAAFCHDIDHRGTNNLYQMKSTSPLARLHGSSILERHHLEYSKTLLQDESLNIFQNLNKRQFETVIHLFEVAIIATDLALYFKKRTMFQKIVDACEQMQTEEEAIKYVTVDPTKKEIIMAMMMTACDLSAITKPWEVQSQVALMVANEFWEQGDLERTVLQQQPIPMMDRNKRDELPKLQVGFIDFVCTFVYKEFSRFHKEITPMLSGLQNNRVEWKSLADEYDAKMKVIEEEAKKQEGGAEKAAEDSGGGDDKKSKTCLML

Take `CCCc1nn(C)c2c(=O)[nH]c(-c3cc(S(=O)(=O)N4CCN(C)CC4)ccc3OCC)nc12`: in data set [1], the IC50 (commonly the concentration that gives 50% inhibition) came out at 27.5 µM.

Regarding `CC(C)=CCc1c(O)cc(O)c2c(=O)c(O)c(-c3ccc(O)c(O)c3)oc12`, in data set [2], the IC50 is 0.7 µM.

In the case of `COc1ccc(-c2oc3c(CC=C(C)C)c(OCCO)cc(O)c3c(=O)c2O[C@@H]2O[C@H](C)[C@@H](O)[C@H](O)[C@@H]2O)cc1`, the IC50 in data set [2] amounted to 0.36 µM. The inhibition (as a rule, the percentage by which the read-out fell short of the control) in data set [3] is 86%.

In the case of `COc1ccc(-c2oc3c(CC=C(C)C)c(O)cc(O)c3c(=O)c2O[C@@H]2O[C@H](C)[C@@H](O)[C@H](O)[C@@H]2O)cc1`, in data set [3], the result was inactive.

Turning to `CC(C)=CCc1c(O)cc(O)c2c1OC(c1ccc(O)cc1)CC2=O` (centres undefined) [SOPHORAFLAVANONE B], the IC50 in data set [2] was 16.2 µM.

Turning to `O=c1c(O)c(-c2ccc(O)c(O)c2)oc2cc(O)cc(O)c12`, the inhibition in data set [4] worked out at 23%.

On to `COc1ccc(-c2oc3c(CC=C(C)C)c(O[C@@H]4O[C@H](CO)[C@@H](O)[C@H](O)[C@H]4O)cc(O)c3c(=O)c2O[C@@H]2O[C@@H](C)[C@H](O)[C@@H](O)[C@H]2O)cc1` [ICARIIN], for which, in data set [2], the IC50 stood at 5.9 µM. For the same compound, the inhibition in data set [3] came to 45%.

As for `COc1ccc(-c2oc3c(CC=C(C)C)c(OCCO)cc(O)c3c(=O)c2OCCO)cc1`, the IC50 was determined as 0.074 µM in data set [2], 96.3 µM in data set [1] and 30.9 µM in data set [7]. Besides, the Ratio IC50 is 1300 in data set [5] and 418 in data set [6]. In data set [8], the Activity entry is recorded as “Non-toxic”. For the same compound, the result in data set [3] was inactive.

Regarding `COc1ccc(-c2oc3c4c(cc(O)c3c(=O)c2O)OC(C)(C)CC4)cc1`, in data set [2], the IC50 was 45.5 µM. Besides, in data set [3], the outcome was inactive.

On to `COc1ccc(-c2oc3c(CC=C(C)C)c(O)cc(O)c3c(=O)c2O[C@@H]2O[C@@H](C)[C@H](O)[C@@H](O)[C@H]2O)cc1` [ICARISIDE II], for which the IC50 in data set [2] stood at 0.16 µM.

Take `O=c1cc(-c2ccc(O)cc2)oc2cc(O)cc(O)c12`: in data set [4], the inhibition was found to be 12%.

Take `O=C1C[C@@H](c2ccc(O)cc2)Oc2cc(O)cc(O)c21`: the inhibition in data set [4] was 6%.

For `CC(C)=CCc1c(O)cc(O)c2c(=O)cc(-c3ccc(O)cc3)oc12`, in data set [2], the IC50 is 1.29 µM.

In the case of `COc1ccc(-c2oc3c(CC=C(C)C)c(O)cc(O)c3c(=O)c2O)cc1` [ICARITIN], in data set [2], the IC50 stood at 2.2 µM. Moreover, in data set [3], the result was inactive.
